In ChEMBL document CHEMBL3244396, “Synthesis and antileukemic activity of 5-substituted 2,3-dihydro-6,7-bis(hydroxymethyl)-1H-pyrrolizine diesters” (J Med Chem, 1977):

How the values were obtained:
[1] = Cytotoxicity against human 9KB cells treated as ethanol solution; format: functional; conditions: read-out: ED50 (the source's name)
Summary of the method: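 Compound applied as an ethanol solution; activity read out as ED50 under the general screening protocol.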

L1210 [2] = assay: Antileukemic activity against mouse L1210 cells allografted in female BDF1 mouse assessed as change in body weight at 100 mg/kg, ip administered daily for 9 days as Klucel suspension starting 24 hrs after tumor inoculation; format: functional; conditions: route intraperitoneal
Summary of the method: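 Ascitic fluid carrying L1210 cells was inoculated ip. Compound was given ip as a Klucel (hydroxypropylcellulose) suspension in nine daily doses, starting 24 h after inoculation. Body-weight difference (treated minus control) was recorded on day 5. Survival was scored as %T/C of mean survival time.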

L1210 [3] = assay: Antileukemic activity against mouse L1210 cells allografted in female BDF1 mouse assessed as host mean survival time at 100 mg/kg, ip administered daily for 9 days as Klucel suspension starting 24 hrs after tumor inoculation relative to control; format: functional; conditions: route intraperitoneal
Summary of the method: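 L1210 leukemia given as an ascitic fluid cell inoculum, ip, to mice of the strain and sex in each line. Test material was given ip for nine daily doses starting 24 h after inoculation, in a Klucel (hydroxypropylcellulose) suspension. Read-out is mean survival time as %T/C versus controls, with >125 taken as significant.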

Mus musculus [4] = assay: Toxicity in female BDF1 mouse allografted with mouse L1210 cells assessed as animal survival at 200 mg/kg, ip administered daily for 9 days as Klucel suspension starting 24 hrs after tumor inoculation measured on fifth day; format: organism-based; design: dose 200 mg/kg, route intraperitoneal; conditions: in vivo
Summary of the method: (§1)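 L1210 leukemia passaged as ascitic fluid and inoculated ip. Test agent given ip as a Klucel (hydroxypropylcellulose) suspension, nine daily doses starting 24 h after tumor inoculation. Acute toxicity read as toxicity-day survivors per group (out of 6), recorded on day 5. Animal weight difference T − C was also recorded. Follows NCI screening protocols.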

Mus musculus [5] = assay: Toxicity in female BDF1 mouse allografted with mouse L1210 cells assessed as animal survival at 50 mg/kg, ip administered daily for 9 days as Klucel suspension starting 24 hrs after tumor inoculation measured on fifth day; format: organism-based; design: dose 50 mg/kg, route intraperitoneal; conditions: in vivo; summary of the method: as §1
P388 [6] = assay: Antitumor activity against mouse P388 cells allografted in female BDF1 mouse assessed as disease cures by measuring 30-days host survival at 6.25 mg/kg, ip administered daily for 9 days as Klucel suspension starting 24 hrs after tumor inoculation relative to control; format: functional; conditions: route intraperitoneal
Summary of the method: (§2)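 P388 leukemia given as an ascitic fluid cell inoculum, ip, to mice of the strain and sex in each line. Nine daily ip doses were given in a Klucel (hydroxypropylcellulose) suspension, starting 24 h after inoculation. Read-out is median survival time as %T/C, with >125 taken as significant; a "cure" means 30-day survival.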

Mus musculus [7] = assay: Toxicity in female BDF1 mouse allografted with mouse P388 cells assessed as animal survival at 25 mg/kg, ip administered daily for 9 days as Klucel suspension starting 24 hrs after tumor inoculation; format: organism-based; design: dose 25 mg/kg, route intraperitoneal; conditions: in vivo
Summary of the method: (§3)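 P-388 leukemia ascitic fluid inoculated ip. Compound given ip as a suspension in Klucel (hydroxypropylcellulose), once daily for nine doses beginning 24 h post-inoculation. Acute toxicity assessed as toxicity-day survivors per group. Survival was followed up to 30 days, with 30-day survival counted as "cure". Follows NCI screening protocols.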

Mus musculus [8] = assay: Toxicity in female BDF1 mouse allografted with mouse P388 cells assessed as animal survival at 12.5 mg/kg, ip administered daily for 9 days as Klucel suspension starting 24 hrs after tumor inoculation; format: organism-based; design: dose 12.5 mg/kg, route intraperitoneal; conditions: in vivo; summary of the method: as §3
P388 [9] = assay: Antitumor activity against mouse P388 cells allografted in male CDF1 mouse assessed as disease cures by measuring 30-days host survival at 25 mg/kg, ip administered daily for 9 days as Klucel suspension starting 24 hrs after tumor inoculation relative to control; format: functional; conditions: route intraperitoneal; summary of the method: as §2
P388 [10] = assay: Antitumor activity against mouse P388 cells allografted in male CDF1 mouse assessed as disease cures by measuring 30-days host survival at 6.25 mg/kg, ip administered daily for 9 days as Klucel suspension starting 24 hrs after tumor inoculation relative to control; format: functional; conditions: route intraperitoneal; summary of the method: as §2
P388 [11] = assay: Antitumor activity against mouse P388 cells allografted in female BDF1 mouse assessed as disease cures by measuring 30-days host survival at 12.5 mg/kg, ip administered daily for 9 days as Klucel suspension starting 24 hrs after tumor inoculation relative to control; format: functional; conditions: route intraperitoneal; summary of the method: as §2
Mus musculus [12] = assay: Toxicity in female CDF1 mouse allografted with mouse P388 cells assessed as animal survival at 200 mg/kg, ip administered daily for 9 days as Klucel suspension starting 24 hrs after tumor inoculation; format: organism-based; design: dose 200 mg/kg, route intraperitoneal; conditions: in vivo; summary of the method: as §3
Mus musculus [13] = assay: Toxicity in female CDF1 mouse allografted with mouse P388 cells assessed as animal survival at 50 mg/kg, ip administered daily for 9 days as Klucel suspension starting 24 hrs after tumor inoculation; format: organism-based; design: dose 50 mg/kg, route intraperitoneal; conditions: in vivo; summary of the method: as §3
Mus musculus [14] = assay: Toxicity in male CDF1 mouse allografted with mouse P388 cells assessed as animal survival at 50 mg/kg, ip administered daily for 9 days as Klucel suspension starting 24 hrs after tumor inoculation; format: organism-based; design: dose 50 mg/kg, route intraperitoneal; conditions: in vivo; summary of the method: as §3
P388 [15] = assay: Antitumor activity against mouse P388 cells allografted in male CDF1 mouse assessed as change in body weight at 25 mg/kg, ip administered daily for 9 days as Klucel suspension starting 24 hrs after tumor inoculation; format: functional; conditions: route intraperitoneal
Summary of the method: (§4)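 Ascitic fluid carrying P388 cells was inoculated ip. Compound was given ip in nine daily doses, starting 24 h after inoculation, in Klucel (hydroxypropylcellulose) suspension or in saline with Tween-80. Body-weight difference (treated minus control) was recorded on day 5. Survival was scored as %T/C of median survival time, and 30-day survival counted as cure.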

P388 [16] = assay: Antitumor activity against mouse P388 cells allografted in male CDF1 mouse assessed as change in body weight at 50 mg/kg, ip administered daily for 9 days as Klucel suspension starting 24 hrs after tumor inoculation; format: functional; conditions: route intraperitoneal; summary of the method: as §4
P388 [17] = assay: Antitumor activity against mouse P388 cells allografted in female CDF1 mouse assessed as change in body weight at 200 mg/kg, ip administered daily for 9 days as Klucel suspension starting 24 hrs after tumor inoculation; format: functional; conditions: route intraperitoneal; summary of the method: as §4
P388 [18] = assay: Antitumor activity against mouse P388 cells allografted in male CDF1 mouse assessed as change in body weight at 12.5 mg/kg, ip administered daily for 9 days as Klucel suspension starting 24 hrs after tumor inoculation; format: functional; conditions: route intraperitoneal; summary of the method: as §4
P388 [19] = assay: Antitumor activity against mouse P388 cells allografted in male CDF1 mouse assessed as change in body weight at 6.25 mg/kg, ip administered daily for 9 days as Klucel suspension starting 24 hrs after tumor inoculation; format: functional; conditions: route intraperitoneal; summary of the method: as §4
P388 [20] = assay: Antitumor activity against mouse P388 cells allografted in female BDF1 mouse assessed as change in body weight at 25 mg/kg, ip administered daily for 9 days as Klucel suspension starting 24 hrs after tumor inoculation; format: functional; conditions: route intraperitoneal; summary of the method: as §4
P388 [21] = assay: Antitumor activity against mouse P388 cells allografted in female BDF1 mouse assessed as change in body weight at 6.25 mg/kg, ip administered daily for 9 days as Klucel suspension starting 24 hrs after tumor inoculation; format: functional; conditions: route intraperitoneal; summary of the method: as §4
P388 [22] = assay: Antitumor activity against mouse P388 cells allografted in female CDF1 mouse assessed as disease cures by measuring 30-days host survival at 100 mg/kg, ip administered daily for 9 days as Klucel suspension starting 24 hrs after tumor inoculation relative to control; format: functional; conditions: route intraperitoneal; summary of the method: as §2
P388 [23] = assay: Antitumor activity against mouse P388 cells allografted in female CDF1 mouse assessed as disease cures by measuring 30-days host survival at 50 mg/kg, ip administered daily for 9 days as Klucel suspension starting 24 hrs after tumor inoculation relative to control; format: functional; conditions: route intraperitoneal; summary of the method: as §2

CC(=O)OCc1c(COC(C)=O)c(-c2ccccc2)n2c1CCC2
EC50 [1]: > 100 µg/mL
Activity (L1210 [2]): -2.3 g
T/C (L1210 [3]): 107%
Activity (Mus musculus [4]): Toxic
Activity (Mus musculus [5]): Non-toxic
T/C (P388 [6]): 107%
Activity (Mus musculus [7]): Non-toxic
Activity (Mus musculus [8]): Non-toxic
T/C (P388 [9]): 142%
T/C (P388 [10]): 125%
T/C (P388 [11]): 126%
Activity (Mus musculus [12]): Toxic
Activity (Mus musculus [13]): Non-toxic
Activity (Mus musculus [14]): Non-toxic
Activity (P388 [15]): -1.2 g
Activity (P388 [16]): -6.1 g
Activity (P388 [17]): 0.5 g
Activity (P388 [18]): -0.2 g
Activity (P388 [19]): -0.3 g
Activity (P388 [20]): -2 g
Activity (P388 [21]): -0.4 g
T/C (P388 [22]): 49%
T/C (P388 [23]): 79%
